The test system of data set [1] is Rattus norvegicus. The experiment in a line: Toxicity in Wistar rat assessed as effect on myeloperoxidase activity at 100 mg/kg, po qd administered for 1 week by spectrophotometric analysis. Type of data set: organism-based. The following applies: in vivo, 168 h. In a few lines: (§1)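 Normal male Wistar rats (150–200 g) underwent the same rectal procedure with saline in place of TNBS. They received water or 100 mg/kg compound orally once daily for 1 week and were killed 24 h after the last dose. The distal 8 cm colon was weighed and homogenized 10% (w/v) in ice-cold bidistilled water. Body weight was taken before instillation and before necropsy.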

Data set [2] has as its system Rattus norvegicus. As to the kind of experiment: Toxicity in Wistar rat assessed as effect on colonic ICAM1 level at 100 mg/kg, po qd administered for 1 week by ELISA. The following applies: in vivo, 168 h. Type of data set: organism-based, Colon. An outline of the steps:
as §1
For orientation: An ELISA detects its analyte on a solid surface through an enzyme-linked reagent.

Data set [3] concerns Rattus norvegicus. The experiment in a line: Anti-colitis activity in Wistar rat assessed as suppression of TNBS-induced body weight reduction at 50 to 300 mg/kg, po qd administered for 1 week starting 48 hrs post TNBS induction. Type of data set: functional, organism-based. An outline of the steps: (§2)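 Male Wistar rats (150–200 g) were fasted 36 h, then given 100 mg/kg TNBS in 0.25 mL 50% ethanol rectally under light ether, with the catheter tip 8 cm from the anus. Oral dosing was in 1 mL per 200 g rat. Rats were killed 24 h after the last dose. Body weight was taken before induction and before necropsy. Ulcer area in the distal 8 cm colon was measured planimetrically (cm2). Colon mass index is colon weight/body weight (mg/g). Mean of ≥6 animals ± SEM.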

For data set [4], the system named is Rattus norvegicus. As to the kind of experiment: Toxicity in Wistar rat assessed as effect on TNF-alpha level at 100 mg/kg, po qd administered for 1 week by ELISA. The following applies: in vivo, 168 h. Type of data set: organism-based. In a few lines:
as §1

Data set [5] concerns Rattus norvegicus. As to the kind of experiment: Anti-colitis activity in Wistar rat assessed as suppression of TNBS-induced reduction of colonic GSH level at 50 to 300 mg/kg, po qd administered for 1 week starting 48 hrs post TNBS induction by spectrophotometric analysis. Format: functional, organism-based. In a few lines:
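TNBS colitis in male Wistar rats: 100 mg/kg TNBS in 0.25 mL 50% ethanol given rectally. Colon was taken 24 h after the last oral dose and homogenized 10% (w/v) in ice-cold water. Homogenate was deproteinized with ice-cold 5% sulfosalicylic acid and spun at 3000 rpm for 20 min; GSH was read spectrophotometrically in the supernatant. Mean of ≥6 animals ± SEM.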

For data set [6], the system named is Rattus norvegicus. As to the kind of experiment: Anti-colitis activity in Wistar rat assessed as suppression of TNBS-induced colonic TNF-alpha level at 50 to 300 mg/kg, po qd administered for 1 week starting 48 hrs post TNBS induction by ELISA. Format: functional, organism-based. An outline of the steps:
(§3)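 TNBS/ethanol colitis in male Wistar rats, as described; oral once-daily treatment for 1 week beginning 48 h post-induction, sacrifice 24 h after final dose. Distal 8 cm colon excised, rinsed in ice-cold saline, homogenized 10% (w/v) in ice-cold bidistilled water; aliquot assayed for TNF-α and IL-1β by ELISA. At least 6 animals per group, mean ± SEM.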

In data set [7] the test system is Rattus norvegicus. As to the kind of experiment: Anti-colitis activity in Wistar rat assessed as reduction of TNBS-induced myeloperoxidase activity at 100 mg/kg, po qd administered for 1 week starting 48 hrs post TNBS induction by spectrophotometric analysis. Format: functional, organism-based.
Data set [8] concerns Rattus norvegicus. The experiment in a line: Toxicity in Wistar rat assessed as effect on IL-1beta level at 100 mg/kg, po qd administered for 1 week by ELISA. Format: organism-based. The settings on record: in vivo, 168 h. An outline of the steps:
as §1

Data set [9] deals with Rattus norvegicus. The experiment in a line: Toxicity in Wistar rat assessed as effect on colon mass index at 100 mg/kg, po qd administered for 1 week. Type of data set: organism-based. The following applies: in vivo, 168 h. An outline of the steps: as §1
In data set [10] the test system is Rattus norvegicus. As to the kind of experiment: Anti-colitis activity in Wistar rat assessed as suppression of TNBS-induced colonic IL-1beta level at 50 to 300 mg/kg, po qd administered for 1 week starting 48 hrs post TNBS induction by ELISA. Type of data set: functional, organism-based. In a few lines:
as §3

Data set [11] relates to Rattus norvegicus. The experiment in a line: Toxicity in Wistar rat assessed as decrease in Hsp70 level at 50 to 300 mg/kg, po qd administered for 1 week starting 48 hrs post TNBS induction by ELISA. Format: organism-based. The settings on record: in vivo. In a few lines:
(§4)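 TNBS colitis in male Wistar rats: 100 mg/kg TNBS in 0.25 mL 50% ethanol, instilled 8 cm into the colon after a 36 h fast. Oral dosing in 1 mL per 200 g rat. Rats were killed 24 h after the last dose. The distal 8 cm colon was rinsed in ice-cold saline and homogenized 10% (w/v) in ice-cold bidistilled water. Mean of ≥6 animals ± SEM.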

For data set [12], the system named is Rattus norvegicus. As to the kind of experiment: Toxicity in Wistar rat assessed as effect on body weight at 100 mg/kg, po qd administered for 1 week. Type of data set: organism-based. The settings on record: in vivo, 168 h. An outline of the steps: as §1
For data set [13], the system named is Rattus norvegicus. The experiment in a line: Anti-colitis activity in Wistar rat assessed as suppression of TNBS-induced fecal calprotectin level at 100 mg/kg, po qd administered for 1 week starting 48 hrs post TNBS induction by ELISA. Format: functional, organism-based. In a few lines:
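Feces were collected before sacrifice from 4 randomly chosen TNBS-colitis rats per group, suspended 1:10 in extraction buffer and incubated 90 min at room temperature. Calprotectin (S100A8/S100A9) was measured by ELISA, with samples incubated 90 min at room temperature. Samples were run in duplicate and medians taken.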

For data set [14], the system named is Rattus norvegicus. As to the kind of experiment: Anti-colitis activity in Wistar rat assessed as reduction of TNBS-induced colon mass index at 100 mg/kg, po qd administered for 1 week starting 48 hrs post TNBS induction (reference value: 7.9 mg/g). Format: functional. An outline of the steps: as §2
Data set [15] has as its system Rattus norvegicus. As to the kind of experiment: Toxicity in Wistar rat assessed as decrease in Hsp70 level at 100 mg/kg, po qd administered for 1 week by ELISA. Type of data set: organism-based. The following applies: in vivo, 168 h. In a few lines:
as §1

Data set [16] relates to Rattus norvegicus. As to the kind of experiment: Toxicity in Wistar rat assessed as effect on colonic GSH level at 100 mg/kg, po qd administered for 1 week by spectrophotometric analysis. Type of data set: organism-based, Colon. The settings on record: in vivo, 168 h. In a few lines: as §1
In data set [17] the test system is Rattus norvegicus. The experiment in a line: Anti-colitis activity in Wistar rat assessed as reduction of TNBS-induced ulcerative area at 50 to 300 mg/kg, po qd administered for 1 week starting 48 hrs post TNBS induction (reference value: 4.9 cm2). Format: functional. In a few lines: as §2
In data set [18] the test system is Rattus norvegicus. The experiment in a line: Toxicity in Wistar rat assessed as decrease in Hsp70 level at 300 mg/kg, po qd administered for 1 week starting 48 hrs post TNBS induction by ELISA. Format: organism-based. The following applies: in vivo. In a few lines: as §4
Data set [19] concerns Rattus norvegicus. As to the kind of experiment: Anti-colitis activity in Wistar rat assessed as suppression of TNBS-induced reduction of colonic GSH level at 300 mg/kg, po qd administered for 1 week starting 48 hrs post TNBS induction by spectrophotometric analysis. Format: functional, organism-based. An outline of the steps:
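Colitis induced rectally with 100 mg/kg TNBS in 50% ethanol; oral dosing daily for 1 week from 48 h later. Colon homogenate (10% w/v, ice-cold water) deproteinized with ice-cold 5% sulfosalicylic acid, centrifuged 3000 rpm 20 min; supernatant used for spectrophotometric reduced glutathione estimation. n ≥ 6, mean ± SEM.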

Data set [20] has as its system Rattus norvegicus. As to the kind of experiment: Anti-colitis activity in Wistar rat assessed as reduction of TNBS-induced colon mass index at 300 mg/kg, po qd administered for 1 week starting 48 hrs post TNBS induction. Type of data set: functional, organism-based. In a few lines: (§5)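 Adult male Wistar rats (150−200 g), fasted 36 h, received 0.25 mL 50% (v/v) ethanol containing 100 mg/kg TNBS, instilled 8 cm into colon under light ether. Oral dosing (water vehicle, 1 mL per 200 g) once daily for 1 week from 48 h; sacrifice 24 h after last dose. Body weight recorded before induction and before necropsy. Distal 8 cm colon weighed; mass index as mg/g body weight. n ≥ 6, mean ± SEM.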

Data set [21] deals with Rattus norvegicus. As to the kind of experiment: Anti-colitis activity in Wistar rat assessed as suppression of TNBS-induced body weight reduction at 300 mg/kg, po qd administered for 1 week starting 48 hrs post TNBS induction. Type of data set: functional, organism-based. An outline of the steps:
as §5

In data set [22] the test system is Rattus norvegicus. As to the kind of experiment: Anti-colitis activity in Wistar rat assessed as reduction of TNBS-induced myeloperoxidase activity at 50 mg/kg, po qd administered for 1 week starting 48 hrs post TNBS induction by spectrophotometric analysis. Format: functional, organism-based. An outline of the steps: as §4
Data set [23] deals with Rattus norvegicus. As to the kind of experiment: Anti-colitis activity in Wistar rat assessed as reduction of TNBS-induced colon mass index at 50 mg/kg, po qd administered for 1 week starting 48 hrs post TNBS induction (reference value: 7.9 mg/g). Type of data set: functional. In a few lines:
as §2

Data set [24] relates to Rattus norvegicus. The experiment in a line: Anti-colitis activity in Wistar rat assessed as suppression of TNBS-induced colonic IL-1beta level at 50 to 100 mg/kg, po qd administered for 1 week starting 48 hrs post TNBS induction by ELISA. Format: functional, organism-based. An outline of the steps:
as §4

The test system of data set [25] is Rattus norvegicus. As to the kind of experiment: Anti-colitis activity in Wistar rat assessed as suppression of TNBS-induced colonic TNF-alpha level at 50 to 100 mg/kg, po qd administered for 1 week starting 48 hrs post TNBS induction by ELISA. Format: functional, organism-based. In a few lines:
as §4

Each structure is given as a SMILES string. Calls of active or inactive are those of the source. The rule behind the calls is not given here.

`CC1=N[C@H](C(=O)O)CCN1`: the Activity entry in the data set on Rattus norvegicus [1] was “Non-toxic”; in the data set on Rattus norvegicus [2], “Non-toxic”; with Rattus norvegicus [4], “Non-toxic”; in the data set with Rattus norvegicus [8], “Non-toxic”; in the data set with Rattus norvegicus [9], “Non-toxic”; with Rattus norvegicus [11], “Toxic”. The Activity entry with Rattus norvegicus [12] was “Non-toxic”; in the data set with Rattus norvegicus [14] it was 4.3 mg/g; in the data set on Rattus norvegicus [15], “Toxic”; with Rattus norvegicus [16], “Non-toxic”; in the data set with Rattus norvegicus [17], 1.2 cm2. The outcome in the data set with Rattus norvegicus [3], in the data set with Rattus norvegicus [6], with Rattus norvegicus [7], with Rattus norvegicus [10] and with Rattus norvegicus [13] was Active. For the same compound, the result in the data set with Rattus norvegicus [5] was inactive.
`O=C(O)c1cc(/N=N/c2ccc(S(=O)(=O)Nc3ccccn3)cc2)ccc1O` [SULFASALAZINE]: the Activity result with Rattus norvegicus [18] is “Toxic”. Moreover, the outcome in the data set with Rattus norvegicus [19] was inactive. Moreover, the result in the data set on Rattus norvegicus [20] and in the data set on Rattus norvegicus [21] was Active.
On to `CC1=NC[C@H](O)[C@@H](C(=O)O)N1`, for which the Activity result in the data set with Rattus norvegicus [1] is on record as “Non-toxic”; in the data set with Rattus norvegicus [2], “Non-toxic”; in the data set with Rattus norvegicus [4], “Non-toxic”; in the data set on Rattus norvegicus [8], “Non-toxic”; with Rattus norvegicus [9], “Non-toxic”; with Rattus norvegicus [11] it was “Toxic”. The Activity result with Rattus norvegicus [12] is listed as “Non-toxic”; with Rattus norvegicus [15], “Toxic”; in the data set with Rattus norvegicus [16], “Non-toxic”.
For the compound `CC1=N[C@H](C(=O)O)[C@@H](O)CN1`, the outcome with Rattus norvegicus [3], with Rattus norvegicus [22], in the data set on Rattus norvegicus [24], in the data set on Rattus norvegicus [25] and in the data set on Rattus norvegicus [13] was Active. Moreover, in the data set with Rattus norvegicus [5], the result was inactive. Moreover, the Activity in the data set on Rattus norvegicus [23] amounted to 4 mg/g; in the data set on Rattus norvegicus [17], 1.3 cm2.

The values are drawn from ChEMBL document CHEMBL3585265, “Bacteria-Derived Compatible Solutes Ectoine and 5α-Hydroxyectoine Act as Intestinal Barrier Stabilizers to Ameliorate Experimental Inflammatory Bowel Disease” (J Nat Prod, 2015).
